For 98 compounds, IC50 results are on record in PubChem BioAssay AID617 (SRMLSC, 2007).

This assay deals with E. coli BW25113 ΔtolC growth inhibition, OD615. The assay is described as follows: E. coli ΔtolC antibacterial growth inhibition – strain BW25113 ΔtolC::kan, dose response (AID 617). An outline of the steps:
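System – E. coli BW25113 ΔtolC::kan bacteria · Input – inoculum from 1:1000-diluted 1.5 h subculture · Buffer or medium – LB plus kanamycin · Compound – serial dilution series of compound · Timing – bacterial growth with compound for 20 h, 37 °C · Measured by – OD615 · Read-out basis – growth-inhibition IC50 from four-parameter logistic curve, bounds set to 0% and 100% · Benchmarks – chloramphenicol 30 µM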
The IC50 is the midpoint of a concentration-inhibition curve. Take `O=C(CSc1nc2nc(-c3cccs3)cc(C(F)(F)F)c2c(=O)[nH]1)NCc1ccco1`: the IC50 is 5.53 µM. As for `CC1CCN(S(=O)(=O)c2cccc(C(=O)NCc3cccs3)c2)CC1`, the figure is 33.4 µM; as for `COc1ccc2c(c1)sc1nc(-c3ccccc3)cn12`, 12.2 µM.

As for `N#CC(C#N)=c1ccc2c(c1)N1C3=C(CCCC3)CC3CCCCC31N=2` (stereo not drawn), the IC50 is 75.6 µM. As to `Cc1cc(SCC#N)n2nc(C)c(-c3ccccc3)c2n1`, the IC50 is 48.5 µM. Then `CCOC(=O)c1cn(CC)c2cc(N3CCCCC3)c(F)cc2c1=O`, with 3.42 µM; and `O=C1c2[nH]nc(-c3ccccc3O)c2C(c2ccccc2)N1Cc1ccco1` (stereo not drawn), with 2.45 µM. Then `O=C(c1cc2nc(-c3ccco3)cc(C(F)(F)F)n2n1)N1CCN(c2ccc(F)cc2)CC1`, with 10.2 µM.

With `N#Cc1nc(COc2ccccc2F)oc1NCCc1ccccc1`, the IC50 was 16.7 µM.

As for `Cc1ccccc1C1=NCC(=O)N(CC(=O)NCc2ccco2)c2sc3c(c21)CCCC3`, the IC50 was 28.6 µM. With `COc1ccc(C(=O)Nc2nc(-c3cccs3)cs2)cc1`, the IC50 is 8.14 µM.

For the compound `O=C(Nc1ccc(CN2CCOCC2)cc1)c1ccc(-c2ccc(Br)cc2)o1`, the IC50 is 30.4 µM. As for `O=C(Nc1ccc(Cl)c(Cl)c1)OCc1cccnc1`, the figure is 13.8 µM. As for `CC1=C(C(=O)OC2CCCC2)C(c2ccc(C)o2)C2=C(CC(c3cccs3)CC2=O)N1` (stereo not drawn), the half-inhibitory concentration (IC50) is 11.2 µM. Then `O=C(Nc1nccs1)C(NS(=O)(=O)c1ccc(Br)s1)c1ccccc1` (stereo not drawn), with 12.8 µM. Then `Cc1ccc2[nH]c(=O)c(CN(Cc3ccc4c(c3)OCO4)Cc3nnnn3C3CCCC3)cc2c1`, with 42.3 µM. Then `COc1ccc(NS(=O)(=O)c2cc(C)ccc2NC(=O)c2cc(C)oc2C)cc1`, with 58.6 µM; and `CCn1c(C(=O)NCCCc2ccccc2)cc2sccc21`, with 8.52 µM; and `Cc1ccccc1Cn1nc(C)c(NC(=O)c2noc3c2CC(C(C)(C)C)CC3)c1C` (stereo not drawn), with 9.29 µM. For `CCCc1nc(SCC(=O)N2CCC(Cc3ccccc3)CC2)c2c(=O)n(C)c(=O)n(C)c2n1`, the IC50 was 11.2 µM. Then `CCCCN(CCCC)C(=O)CSc1nnc(-c2cc(OC)c(OC)c(OC)c2)o1`, with 27.7 µM; and `Cc1cc2c(cc(C(=O)OCC(=O)NCc3cccs3)n2C(C)C)o1`, with 25 µM; and `CCCCOC(=O)Nc1cc(C(=O)OC)ccc1C(=O)OC`, with 26.8 µM.

Regarding `Cc1oc(C(C)(C)C)cc1C(=O)Nc1ccc2c(c1)OCCO2`, the IC50 is 18.9 µM. As for `COc1cc(C2C(C(=O)c3ccc(C)o3)=C(O)C(=O)N2c2cc(C)on2)cc(Br)c1O` (stereo not drawn), the figure is 24.7 µM; as for `COc1ccc(C2CC(c3ccccc3)n3nc(NC(=O)c4cccs4)nc3N2)cc1` (stereo not drawn), 8.18 µM.

For the compound `CCn1cc(C(=O)OC(C)C(=O)Nc2c(C)n(C)n(-c3ccccc3)c2=O)c(=O)c2ccc(C)nc21` (stereo not drawn), the IC50 is 12.7 µM. As for `COc1ccccc1N1CCN(C(c2ccccc2Cl)c2nnnn2C(C)(C)C)CC1` (stereo not drawn), the figure is 27.6 µM.

Consider `O=C(O)c1cc(Cl)c2ccccc2c1O`, for which the IC50 was 10.1 µM. Then `CCCCOc1ccc(S(=O)(=O)Nc2cc(OC)ccc2OC)cc1`, with 16.8 µM.

Regarding `CCOc1ccc(-c2nc(C#N)c(N3CCCCCC3)o2)cc1`, the IC50 is 12.7 µM.

Consider `COCc1cc(C)nc2sc3c(=O)oc(C)nc3c12`, for which the IC50 is 96.2 µM.

Consider `CCN(CC)c1ccc(-c2nn3c(-c4n[nH]c5c4CCC5)nnc3s2)cc1`, for which the IC50 was 20.8 µM. As for `OCCN1CCN(c2nc(-c3ccccc3)c3cc(Cl)ccc3n2)CC1`, the figure is 60.6 µM; as for `CC(C)c1ccc(OCc2ccc(C(=O)N3CCN(c4ccccn4)CC3)cc2)cc1`, 8.11 µM; as for `CCCOc1ccccc1NC(=O)c1c(-c2ccccc2)noc1C`, 15.1 µM. Then `O=C(Nc1nnc(C2CC2)s1)c1cc(-c2ccccc2)nn1-c1ccccc1`, with 6.41 µM; and `Cc1ccc(C)c(N2CCN(C(=O)c3cc4sccc4n3C)CC2)c1`, with 15.1 µM. Then `N#Cc1cn(Cc2ccccc2)c2ccccc12`, with 15.3 µM. Take `Cc1ccccc1S(=O)(=O)Cc1ccc(C(=O)N2CCN(c3cccc(C)c3C)CC2)o1`: the IC50 was 30.8 µM. As for `CCCCCC/C(=N/O)c1ccccn1`, the figure is 3.15 µM; as for `Cn1c(CSc2nnc(SCc3ccccc3)s2)nc2ccccc21`, 22.5 µM; as for `COc1ccc2[nH]c3c(=O)n(CCCCC(=O)N4CCCC4)c(=S)[nH]c3c2c1`, 0.75 µM.

Take `COc1ccc(NC(=O)N2CCCC(c3nc(-c4ccc(C(C)C)cc4)no3)C2)cc1` (stereo not drawn): the IC50 was 16.9 µM. For `CCCOc1ccc2c3c(c(=O)oc2c1OCCC)CCC3`, the IC50 was 14.5 µM.

Take `Cc1nc2c(C(=O)NCCC3=CCCCC3)c[nH]n2c(=O)c1Cl`: the IC50 is 8.36 µM.

On to `O=C1c2ccccc2C(Nc2cccc(C(F)(F)F)c2)N1Cc1ccco1` (stereo not drawn), for which the IC50 is 7.32 µM. As for `CC(C)(C)c1csc(NC(=O)c2ccc(Cl)s2)n1`, the figure is 29.6 µM; as for `O=C(Nc1nc2n(n1)C(c1ccc(Cl)cc1)CC(c1ccc(Cl)cc1)N2)c1ccco1` (stereo not drawn), 4.7 µM; as for `N#Cc1c(NC(=O)CSc2n[nH]c(Cc3ccccc3)n2)oc(-c2ccccc2)c1-c1ccccc1`, 7.4 µM.

As for `CCCN(CCC)c1nc2ccccc2nc1C(C#N)C(=O)OCCOC` (stereo not drawn), the IC50 was 15.7 µM. Then `N#CC1=C(SCC(=O)NC23CC4CC(CC(C4)C2)C3)NC(=O)C(C#N)C12CCCCC2` (stereo not drawn), with 4.11 µM; and `CC(C)(C)c1ccc(OCC(=O)NCc2ccco2)c(Br)c1`, with 14.6 µM; and `CCc1ccccc1NS(=O)(=O)c1ccc(SC)cc1`, with 41.6 µM.

For the compound `COc1ccc(CN(C(=O)CN2C(=O)COc3ccccc32)C2CCCC2)c(OC)c1`, the IC50 was 19.1 µM. As for `Cc1cc(C2N=C(N)Nc3nc4ccccc4n32)c(C)n1-c1ccccc1Cl` (stereo not drawn), the figure is 6.74 µM; as for `CN1C(=O)C2(OCC(COc3ccc(Cl)cc3)O2)c2ccccc21` (stereo not drawn), 11.1 µM. As to `CC(OC(=O)c1ccccc1NCc1ccco1)C(=O)Nc1ncc(Cl)cc1Cl` (stereo not drawn), the IC50 is 39.1 µM. Then `Cn1c(NC(=O)c2ccccc2NC(=O)C(C)(C)C)nc2ccccc21`, with 9.13 µM; and `O=S(=O)(N1CCCCC1)n1c(Cc2ccccc2)nc2ccccc21`, with 6.89 µM.

As to `CCOc1ccc(NS(=O)(=O)c2ccc(SC)cc2)cc1`, the IC50 is 6.84 µM.

For `O=C(Nc1ccc(N2CCN(C(=O)c3ccco3)CC2)c(Cl)c1)c1cccs1`, the IC50 was 12.3 µM. Then `c1ccc(-c2oc3ncnc(NCCCn4ccnc4)c3c2-c2ccccc2)cc1`, with 6.05 µM; and `O=C(CSc1nc(O)c(C2CCCCC2)c(=O)[nH]1)Nc1ccc(Cl)cc1`, with 8.66 µM; and `N#Cc1cn(Cc2cccc(Cl)c2)c2ccccc12`, with 7.45 µM. As for `O=C(O)CCC(=O)N1CCc2cc(S(=O)(=O)N3CCC(Cc4ccccc4)CC3)ccc21`, the IC50 was 1.06 µM. As for `O=S(=O)(c1ccccc1)c1nc(-c2ccco2)oc1N1CCCCCC1`, the figure is 11.2 µM; as for `CC(=O)Nc1nc2ccccc2n1Cc1ccccc1C`, 18.1 µM; as for `CC1(C)COCN1S(=O)(=O)c1ccc(C(=O)Nc2nnc(-c3ccc(Cl)s3)o2)cc1`, below 0.2 µM. As for `N#Cc1nc(Cc2ccccc2)oc1NCCc1ccccc1`, the figure is 8.5 µM. As for `Cc1ccc(Cn2c(SCC(C)C)nc3c2c(=O)n(C)c(=O)n3C)cc1`, the IC50 is 89.6 µM.

As to `CCOc1ccccc1NC(=O)c1cc(CC(C)C)oc1C`, the IC50 is 21.8 µM. As for `Cc1ccc(CN2C(=O)NC(=O)C3(Cc4c(nc5ccccn5c4=O)N4CCCCCC43)C2=O)cc1` (stereo not drawn), the figure is 22.2 µM; as for `O=c1c2cc3ccccc3n2cnn1Cc1ccccc1F`, 17.2 µM; as for `Cc1ccc(C)c(N2CCN(C(=O)c3ccccc3Br)CC2)c1`, 11.2 µM. Then `N#Cc1c(NC(=O)c2ccc(Cn3cc(Br)cn3)o2)sc2c1CCCCCC2`, with 11.5 µM. Then `c1ccc(-c2cccc(-c3ccccn3)n2)nc1`, with 19.4 µM; and `C/C(O)=c1/ccc2cccc3nc(C)nc1c23`, with 26 µM; and `COc1ccccc1-c1nnc2sc(COc3ccc(Cl)cc3)nn12`, with 16.4 µM.

Consider `CSCSC1=C(C#N)C(c2ccc(Cl)cc2)C(C(C)=O)=C(C)N1` (stereo not drawn), for which the IC50 was 9.12 µM. Then `CCOC(=O)c1c(NC(=O)CSc2nnc(C)c(=O)[nH]2)sc2c1CCC2`, with 10.6 µM; and `O=C(OC1CCCCC1)c1ccc(NC(=O)c2ccco2)cc1`, with 6.09 µM.

Regarding `Cc1cccc(-n2ncc3c(N4CC(C)CC(C)C4)ncnc32)c1` (stereo not drawn), the IC50 was 12.2 µM. As for `CCOC(=O)c1cc2sccc2n1Cc1ccc(C#N)cc1`, the figure is 11.1 µM; as for `COc1cccc(-c2cc(C(=O)N3CCc4ccccc4C3)no2)c1`, 8.69 µM; as for `N#Cc1ccc(NC(=O)Nc2ccc(Cl)cc2)cc1`, 0.52 µM.

Regarding `CCOc1cccc(NC(=O)C2CC(=O)N(C)C(=Nc3cccc(F)c3)S2)c1` (stereo not drawn), the IC50 was 15.1 µM. `CCOC(=O)Cc1c(C)nc2c(-c3ccc(Cl)cc3)c[nH]n2c1=O`: the IC50 is 2.11 µM.

Consider `CC(C)C1O/C(=N/C(=O)Nc2ccc(Cl)c(Cl)c2)NC1=O` (stereo not drawn), for which the IC50 was 2.07 µM. As for `O=S(=O)(Nc1nc2ccccc2nc1NCc1ccco1)c1ccc(Cl)cc1`, the figure is 4.77 µM; as for `O=S1(=O)Nc2c(ccc3cccnc23)-c2ccccc21`, 1.31 µM. As for `Cc1ccc(C(=O)Nc2nc(COc3ccccc3)cs2)s1`, the IC50 was 101 µM. As for `CCc1c(C(=O)Nc2ncn(Cc3cccc(C)c3)n2)csc1C`, the figure is 29.1 µM; as for `COc1ccc(OC)c(Nc2nc(-c3cccs3)cs2)c1`, 28.2 µM. As for `Cc1cccc(-c2noc(CN(C(=O)c3ccc(Br)o3)C(C)C)n2)c1`, the figure is 11.8 µM; as for `O=C(Nc1ccc(Cl)cc1)N1CCC(c2nc(-c3cccs3)no2)CC1`, 6.4 µM; as for `N#Cc1nc(COc2ccc(-c3ccccc3)cc2)oc1NCc1cccnc1`, 8.6 µM. As for `O=C(Nc1cccc(Br)c1)c1cc2ccccc2o1`, the figure is 0.98 µM.
